Reference: ChEMBL document CHEMBL1149906, “Perennisosides I-VII, acylated triterpene saponins with antihyperlipidemic activities from the flowers of Bellis perennis” (2008)

Key:
Type in all cases: functional
Mus musculus [1] = experiment: Inhibition of serum triglyceride elevation in olive oil-treated ddY mouse at 25 mg/kg, po after 2 hrs
Summary of the method: (§1)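 Male ddY mice (25–30 g) fasted 24–26 h with free access to water, kept conscious. Test sample given orally, then olive oil 5 mL/kg po 30 min later. Blood drawn from the infraorbital venous plexus 2, 4 and 6 h after the olive oil. Serum TG measured by an enzymatic kit; n = 6 per group; means ± SEM.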

Mus musculus [2] = experiment: Inhibition of serum triglyceride elevation in olive oil-treated ddY mouse at 25 mg/kg, po after 4 hrs; summary of the method: as §1
Mus musculus [3] = experiment: Inhibition of serum triglyceride elevation in olive oil-treated ddY mouse at 25 mg/kg, po after 6 hrs; summary of the method: as §1
Mus musculus [4] = experiment: Inhibition of serum triglyceride elevation in olive oil-treated ddY mouse at 50 mg/kg, po after 2 hrs; summary of the method: as §1
Mus musculus [5] = experiment: Inhibition of serum triglyceride elevation in olive oil-treated ddY mouse at 50 mg/kg, po after 4 hrs; summary of the method: as §1
Mus musculus [6] = experiment: Inhibition of serum triglyceride elevation in olive oil-treated ddY mouse at 50 mg/kg, po after 6 hrs; summary of the method: as §1
Mus musculus [7] = experiment: Inhibition of serum triglyceride elevation in olive oil-treated ddY mouse at 100 mg/kg, po after 2 hrs; summary of the method: as §1
Mus musculus [8] = experiment: Inhibition of serum triglyceride elevation in olive oil-treated ddY mouse at 100 mg/kg, po after 4 hrs; summary of the method: as §1
Mus musculus [9] = experiment: Inhibition of serum triglyceride elevation in olive oil-treated ddY mouse at 100 mg/kg, po after 6 hrs; summary of the method: as §1
Mus musculus [10] = experiment: Inhibition of serum triglyceride elevation in olive oil-treated ddY mouse at 125 mg/kg, po after 2 hrs
Mus musculus [11] = experiment: Inhibition of serum triglyceride elevation in olive oil-treated ddY mouse at 125 mg/kg, po after 4 hrs
Mus musculus [12] = experiment: Inhibition of serum triglyceride elevation in olive oil-treated ddY mouse at 125 mg/kg, po after 6 hrs
Mus musculus [13] = experiment: Inhibition of serum triglyceride elevation in olive oil-treated ddY mouse at 250 mg/kg, po after 2 hrs
Mus musculus [14] = experiment: Inhibition of serum triglyceride elevation in olive oil-treated ddY mouse at 250 mg/kg, po after 4 hrs
Mus musculus [15] = experiment: Inhibition of serum triglyceride elevation in olive oil-treated ddY mouse at 250 mg/kg, po after 6 hrs
Mus musculus [16] = experiment: Inhibition of serum triglyceride elevation in olive oil-treated ddY mouse at 500 mg/kg, po after 2 hrs
Mus musculus [17] = experiment: Inhibition of serum triglyceride elevation in olive oil-treated ddY mouse at 500 mg/kg, po after 4 hrs
Mus musculus [18] = experiment: Inhibition of serum triglyceride elevation in olive oil-treated ddY mouse at 500 mg/kg, po after 6 hrs
Mus musculus [19] = experiment: Inhibition of serum triglyceride elevation in olive oil-treated ddY mouse at 6.25 mg/kg, po after 2 hrs
Mus musculus [20] = experiment: Inhibition of serum triglyceride elevation in olive oil-treated ddY mouse at 6.25 mg/kg, po after 4 hrs
Mus musculus [21] = experiment: Inhibition of serum triglyceride elevation in olive oil-treated ddY mouse at 6.25 mg/kg, po after 6 hrs
Mus musculus [22] = experiment: Inhibition of serum triglyceride elevation in olive oil-treated ddY mouse at 12.5 mg/kg, po after 2 hrs
Mus musculus [23] = experiment: Inhibition of serum triglyceride elevation in olive oil-treated ddY mouse at 12.5 mg/kg, po after 4 hrs
Mus musculus [24] = experiment: Inhibition of serum triglyceride elevation in olive oil-treated ddY mouse at 12.5 mg/kg, po after 6 hrs

Row | Structure (SMILES) | Activity (Mus musculus [1]) | Activity (Mus musculus [2]) | Activity (Mus musculus [3]) | Activity (Mus musculus [4]) | Activity (Mus musculus [5]) | Activity (Mus musculus [6]) | Activity (Mus musculus [7]) | Activity (Mus musculus [8]) | Activity (Mus musculus [9]) | further results
1 | CC(=O)OC[C@H]1O[C@@H](OC(=O)[C@]23CCC(C)(C)C[C@H]2C2=CC[C@@H]4[C@@]5(C)C[C@H](O)[C@H](O)[C@@](C)(COC(C)=O)[C@@H]5CC[C@@]4(C)[C@]2(C)CC3)[C@H](O[C@@H]2O[C@@H](C)[C@H](O)[C@@H](O)[C@H]2O)[C@@H](O[C@@H]2O[C@H](CO)[C@H](O)[C@H](O)[C@H]2O)[C@@H]1O [PERENNISOSIDE II] | 204.6 mg/dL | 147 mg/dL | 87 mg/dL | 232.5 mg/dL | 180.4 mg/dL | 104.6 mg/dL | 179.4 mg/dL | 155.6 mg/dL | 80.6 mg/dL | 
2 | CCOC(=O)C(C)(C)Oc1ccc(Cl)cc1 [CLOFIBRATE] |  |  |  |  |  |  |  |  |  | Activity (Mus musculus [10]): 377.5 mg/dL; Activity (Mus musculus [11]): 295 mg/dL; Activity (Mus musculus [12]): 333.4 mg/dL; Activity (Mus musculus [13]): 441.2 mg/dL; Activity (Mus musculus [14]): 340.5 mg/dL; Activity (Mus musculus [15]): 443.3 mg/dL; Activity (Mus musculus [16]): 318.2 mg/dL; Activity (Mus musculus [17]): 239.7 mg/dL; Activity (Mus musculus [18]): 373.5 mg/dL
3 | CCCCCCCCCCC[C@@H](C[C@@H]1OC(=O)[C@H]1CCCCCC)OC(=O)[C@H](CC(C)C)NC=O [ORLISTAT] | 158.9 mg/dL | 132.2 mg/dL | 140.1 mg/dL |  |  |  |  |  |  | Activity (Mus musculus [19]): 266.4 mg/dL; Activity (Mus musculus [20]): 179.3 mg/dL; Activity (Mus musculus [21]): 155.6 mg/dL; Activity (Mus musculus [22]): 187.9 mg/dL; Activity (Mus musculus [23]): 176 mg/dL; Activity (Mus musculus [24]): 189.7 mg/dL
4 | CC(=O)OC[C@H]1O[C@@H](OC(=O)[C@]23CCC(C)(C)C[C@H]2C2=CC[C@@H]4[C@@]5(C)C[C@H](O)[C@H](O)[C@@](C)(COC(C)=O)[C@@H]5CC[C@@]4(C)[C@]2(C)CC3)[C@H](O[C@@H]2O[C@@H](C)[C@H](O)[C@@H](O)[C@H]2O)[C@@H](O[C@@H]2O[C@H](CO)[C@@H](O)[C@H](O)[C@H]2O)[C@@H]1O [PERENNISOSIDE I] | 337 mg/dL | 357.7 mg/dL | 222.7 mg/dL | 326.9 mg/dL | 355.8 mg/dL | 203.7 mg/dL | 135.7 mg/dL | 278.7 mg/dL | 208.2 mg/dL | 
